# EBNA-1 inhibitor: blocks EBNA-1 binding to DNA | EBNA-1 DNA binding, fluorescence polarization | inhibition, % at 14.8 µM | hit rate 0.34% among 300,000; in the data active = inhibition above about 28%
# GRIN3A LBD mod: modulators (binders) of human NR3A ligand-binding domain. NR3A LBD differential scanning fluorimetry, Tm shift; 0% = protein alone, 100% = glycine-bound protein. Tm shift relative to glycine control, % at 25 µM. hit rate 2.5% among 340,000. AID 1259313;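 active = melting temperature shift of at least 10% of the positive control shift, at one fixed dose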
# DNA FID counter: displaces DNA intercalator in HCV helicase counter-screen. DNA fluorescent intercalator displacement, fluorescence. inhibition, % at 7.9 µM. hit rate 0.17% among 290,000; in the data active = inhibition above about 37%;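 note: 0% = vehicle and 100% = reference compound; higher means more ethidium bromide displaced from hairpin DNA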
# ZTA DNA inh: counter-screen for EBNA-1 inhibitors: inhibitors of Epstein-Barr virus ZTA; inhibition, % at 11 µM; hit rate 0.15% among 320,000; AID 2234; P03206; ZTA-DNA binding, fluorescence polarization; in the data active = inhibition above about 33%
# Target sequence (P03206 whole entry, looked up): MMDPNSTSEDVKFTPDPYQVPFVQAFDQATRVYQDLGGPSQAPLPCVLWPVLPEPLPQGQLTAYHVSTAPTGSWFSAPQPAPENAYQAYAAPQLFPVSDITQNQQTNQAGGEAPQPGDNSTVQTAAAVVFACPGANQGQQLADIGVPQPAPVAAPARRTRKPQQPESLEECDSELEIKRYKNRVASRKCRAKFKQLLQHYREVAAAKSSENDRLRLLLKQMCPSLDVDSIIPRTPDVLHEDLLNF
# FGF22 binding: shifts melting point of recombinant human FGF22; hit rate 1.5% among 340,000; recombinant FGF22 thermal shift, SYPRO orange fluorescence; percent of sucrose octasulfate shift, DMSO zero; Q9HCT0; activity (Tm shift, normalised), % at 9.99 µM;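 active = mean Tm shift, scaled 0 neutral to 100 positive control, at about 1.3% or above, every replicate too, limit read from the data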
# Target sequence (Q9HCT0 whole entry, looked up): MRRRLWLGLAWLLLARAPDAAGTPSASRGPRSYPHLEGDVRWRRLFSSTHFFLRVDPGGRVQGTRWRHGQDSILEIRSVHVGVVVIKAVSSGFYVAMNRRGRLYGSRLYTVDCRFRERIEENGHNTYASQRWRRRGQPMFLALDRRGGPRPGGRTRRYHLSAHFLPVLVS
# NS3 helicase inh: blocks Hepatitis C virus NS3 helicase unwinding. NS3 helicase DNA unwinding, Cy5 molecular beacon fluorescence. inhibition, % at 10.9 µM. hit rate 0.56% among 290,000. AID 1800;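 active = inhibition above the mean of all tested compounds plus 3 SD, set per campaign, cut at about 35% in these data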;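 note: 0% = DMSO wells and 100% = thioflavine S control wells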
#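 System: Hepatitis C virus NS3 helicase domain fragment enzyme | Reagent: Annealed dual-labelled DNA beacon duplex, ATP-started | Compound dosing: 10.9 µM single point, 0.8% DMSO | Incubation: 1 h reaction at 25 °C, ATP-initiated | Technique: Cy5 fluorescence | Evaluation: Percent inhibition from t60/t0 fluorescence ratio | Benchmarks: Low DMSO, high thioflavine S at 110 µM | Replication: Singlicate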
# Starred values were filed as active, the others as inactive; x = no result shown. An excerpt weighted towards active compounds, which were near 3.6% of everything screened.
SMILES,EBNA-1 inhibitor,GRIN3A LBD mod,DNA FID counter,ZTA DNA inh,FGF22 binding,NS3 helicase inh
O=C(Nc1cccc(-c2csc(Nc3ccc(Cl)cc3)n2)c1)c1cccc(C(F)(F)F)c1,-3.2,26.3*,x,7.2,-0.1,x
COc1ccccc1CNC(=O)C[C@H]1CC[C@@H]2[C@H](COC[C@@H](O)CN2Cc2cccc(-c3ccncc3)c2)O1,x,x,x,x,0.2,x
CCCOc1ccccc1/C=C1\SC(N)=NC1=O,x,1.7,-4.6,x,-0.1,7.4
C[C@H](CO)N1C[C@H](C)[C@H](CN(C)S(=O)(=O)c2cn(C)cn2)Oc2ncc(/C=C/c3ccccc3)cc2C1=O,x,x,x,x,-0.1,x
O=C(CCc1nnc(C2(c3ccc(Cl)cc3)CCC2)o1)NC1CC1,4.5,-2.0,-14.1,-6.1,43.6*,-3.4
CN(C)Cc1cn(CC[C@H]2CC[C@H](NS(=O)(=O)c3ccc(-c4ccccc4)cc3)[C@@H](CO)O2)nn1,x,x,x,x,-0.1,x
CC(C)NC(=O)N(C)C[C@@H]1Oc2ccc(NC(=O)c3ccncc3)cc2CC(=O)N([C@@H](C)CO)C[C@H]1C,x,x,x,x,0.0,x
O=CNn1cnc2c(oc3nc(-c4ccccc4)cc(-c4ccco4)c32)c1=O,-8.5,28.6*,-4.1,11.0,-0.1,2.2
O=C(c1ccccc1F)N1C[C@H]2[C@@H](c3ccccc31)[C@H](CO)N2C(=O)c1ccncc1,x,x,x,x,-0.7,x
COc1cccc(S(=O)(=O)N(C)C[C@H]2Oc3cc(C#CCN(C)C)ccc3S(=O)(=O)N([C@@H](C)CO)C[C@@H]2C)c1,x,x,x,x,0.9,x
O=C(c1cccnc1)N1CCN(C/C=C/c2ccccc2)CC1,-5.0,-2.1,-7.5,-0.4,43.3*,-4.3
COc1ccc2c3c(n(C)c2c1)[C@@H](CO)NCC31CN(C(=O)Nc2ccccc2F)C1,x,x,x,x,0.0,x
Cn1nnnc1SCC(=O)NNC(=O)c1ccc(Cl)cc1,1.2,-1.1,5.3,-6.1,44.0*,1.4
Cc1ccc(NC(=O)N/C=C/c2ccc(Cl)cc2)cc1,-4.3,16.4*,-0.6,4.9,x,2.8
COc1ccc2nc(NC(=O)CSc3nc4ccccc4o3)sc2c1,-9.7,14.9*,-0.2,-25.6,x,-0.3
N#C/C(=C/c1ccc(N2CCCCC2)o1)C(=O)Nc1ccc(Cl)cc1,-0.8,11.5*,3.4,-5.0,x,9.9
N#C[C@@H]1[C@H](c2ccc(C3=CCCCC3)cc2)[C@H](CO)N1C(=O)CN1CCOCC1,x,x,x,x,-0.1,x
O=C(c1ccc(F)cc1)N(CC1CCC1)C[C@@H]1N[C@H](CO)[C@@H]1c1ccccc1,x,x,x,x,0.1,x
CCOc1cc(CNc2ccc(S(N)(=O)=O)cc2)cc(Cl)c1OC,-6.8,-1.0,-7.4,-10.1,x,-7.4
Cc1ccc(S(=O)(=O)c2c(N)n(NC(=O)c3ccccc3C)c3nc4ccccc4nc23)cc1,11.3,11.2*,-6.7,3.4,x,-4.2
Nc1nc2ccccc2n1C(=O)c1ccc(F)cc1,6.1,-0.7,0.0,17.8,0.3,-10.5
COc1ccc(NC(=O)CSc2nnc(C3CCCCC3)n2N)c(OC)c1,1.3,-1.9,-13.4,2.2,-0.1,7.1
Cc1cc(C)cc(-c2nnc(SCC(=O)c3ccc4c(c3)OCCO4)o2)c1,5.7,-2.0,0.7,-1.4,x,3.9
O=C(NCCc1c[nH]c2ccccc12)C(=O)c1c[nH]c2ccccc12,1.9,24.6*,2.5,-1.6,0.0,-27.7
O=C(O)c1ccc(C=NNC(=O)c2cccc3ccccc23)cc1,x,1.3,x,x,0.0,x
SMILES,EBNA-1 inhibitor,GRIN3A LBD mod,DNA FID counter,ZTA DNA inh,FGF22 binding,NS3 helicase inh
COc1ccc2[nH]cc(CCNS(=O)(=O)c3ccc(NC(C)=O)cc3)c2c1,-11.4,0.7,11.5,-20.2,0.1,-5.8
COc1ccc(CN(C)C[C@@H]2Oc3c(NS(C)(=O)=O)cccc3C(=O)N([C@H](C)CO)C[C@@H]2C)cc1,x,x,x,x,0.1,x
O=C(NCCc1c[nH]c2ccccc12)/C(=C/c1ccco1)NC(=O)c1ccco1,-10.3,-1.9,-11.0,-12.9,43.2*,6.9
COC(=O)C1CCN(C(=O)COC(=O)c2oc3ccccc3c2C)CC1,9.5,16.8*,x,26.6,-0.1,x
CCCCC#Cc1cncc(C(=O)NN)c1,-1.8,0.0,-8.2,-15.2,0.0,5.3
CCN(CC)S(=O)(=O)c1ccc(Cl)c(NC(=S)NC(=O)C2CCCC2)c1,x,-6.5,x,4.0,0.1,x
COc1ccc(-c2ccc([C@H]3[C@H]4C=CC[C@@H](C)[C@@H]4C(=O)N3Cc3ccccc3)c(F)c2)cc1,-1.7,15.7*,x,9.4,0.1,x
O=C(Nc1nc2ccccc2[nH]1)C1CCCO1 (stereo not given),3.8,3.6,2.1,9.8,0.2,0.2
CN1C(=O)c2cc(NC(=O)C3CC3)ccc2OC[C@@H]2O[C@@H](CC(=O)NCc3cccc(F)c3)CC[C@@H]21,x,x,x,x,-0.2,x
C/C(=N\Nc1ccc(Cl)cc1)c1c(O)cc(C)oc1=O,-1.7,1.1,-6.2,2.8,43.0*,3.3
COc1ccc(NC(=O)CSc2cc(C)nc3c(-c4ccccc4)cnn23)cc1,17.0,64.1*,0.9,-5.6,0.0,-0.4
CC(=O)Oc1ccc(N(C(C)=O)S(=O)(=O)c2ccccc2)c2ccccc12,x,x,x,x,0.2,x
COc1ccc(S(=O)(=O)N[C@@H]2C=C[C@@H](CC(=O)NCc3ccccc3F)O[C@H]2CO)cc1,x,x,x,x,-0.5,x
O=C(CCc1ccccc1Cl)Nc1ccc(S(=O)(=O)N2CCOCC2)cc1,-7.6,18.6*,x,-16.1,1.0,x
O=C(N/N=C/c1cccc([N+](=O)[O-])c1)c1ccc(COc2ccccc2-c2ccccc2)cc1,-1.3,16.1*,-2.1,-3.8,0.2,-2.6
CSc1nnc(-c2ccccc2)c(-c2ccccc2)n1,-5.1,-0.8,-9.9,-11.0,0.3,11.2
COc1cc(NC(=O)c2cc(-c3cccnc3)nc3ccc(Br)cc23)cc(OC)c1,3.1,10.1*,-3.9,11.4,0.1,-11.7
COc1cc(C(=O)NC(C)c2ccc(S(N)(=O)=O)cc2)ccc1OCC(=O)N1CCOCC1 (stereo not given),-0.2,11.1*,-13.9,-3.4,-0.2,2.5
CSc1cccc(NC(=O)/C=C/c2cccc(Cl)c2)c1,-3.9,67.4*,-4.0,-2.6,1.3,-7.3
C[C@@H]1CN([C@@H](C)CO)C(=O)c2ccccc2-c2ccccc2CO[C@@H]1CN(C)C(=O)C1CC1,x,x,x,x,-0.1,x
COC(CNC(=O)c1ccc2nc(-c3cccs3)c(-c3cccs3)nc2c1)OC,9.3,16.4*,0.9,-5.7,0.0,1.2
Cc1ccc2nc(-c3cccs3)oc(=O)c2c1,-7.2,-2.9,-6.8,4.4,43.4*,4.0
